Source: ChEMBL document CHEMBL5329156, “Discovery and development of novel substituted monohydrazides as potent antifungal agents” (RSC Med Chem, 2023)
Values after ≈ are worked out from the molar mass of the structure shown. Active and inactive are the calls of the source. The rule behind the calls is not given here.

How the values were obtained:
Candida albicans [1] = assay: Antifungal activity against Candida albicans ATCC 10231 assessed as fungal growth inhibition by double dilution method; assay type: functional
Outline: (§1)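 Broth microdilution after CLSI M27-A3/M38-A2 with minor changes. Single colony grown overnight in YPD at 35 °C, 200 rpm. Compound final range 0.06-31.3 µg/mL; incubated 48 h at 35 °C.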

Candida albicans [2] = assay: Antifungal activity against Candida albicans ATCC 64124 assessed as fungal growth inhibition by double dilution method; assay type: functional
Outline: (§2)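 Broth microdilution after CLSI M27-A3/M38-A2 with minor modifications. A single colony was grown overnight in YPD at 35 °C with shaking at 200 rpm. Cells were mixed 1:1 with compound (final 0.06-31.3 µg/mL, from DMSO stocks) and incubated 48 h at 35 °C.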

Candida albicans [3] = assay: Antifungal activity against itraconazole/fluconazole susceptible Candida albicans ATCC MYA-2876 assessed as fungal growth inhibition by double dilution method; assay type: functional; outline: as §2
Candida albicans [4] = assay: Antifungal activity against itraconazole/fluconazole resistant Candida albicans ATCC 90819 assessed as fungal growth inhibition by double dilution method; assay type: functional; outline: as §2
Candida albicans [5] = assay: Antifungal activity against itraconazole/fluconazole susceptible Candida albicans ATCC MYA-2310 assessed as fungal growth inhibition by double dilution method; assay type: functional; outline: as §2
Candida albicans [6] = assay: Antifungal activity against itraconazole/fluconazole resistant Candida albicans ATCC MYA-1237 assessed as fungal growth inhibition by double dilution method; assay type: functional; outline: as §2
Candida albicans [7] = assay: Antifungal activity against itraconazole/fluconazole resistant Candida albicans ATCC MYA-1003 assessed as fungal growth inhibition by double dilution method; assay type: functional; outline: as §2
Nakaseomyces glabratus [8] = assay: Antifungal activity against Candida glabrata ATCC 2001 assessed as fungal growth inhibition by double dilution method; assay type: functional; outline: as §1
Pichia kudriavzevii [9] = assay: Antifungal activity against Pichia kudriavzevii ATCC 6258 assessed as fungal growth inhibition by double dilution method; assay type: functional; outline: as §1
Nakaseomyces glabratus [10] = assay: Antifungal activity against Candida glabrata ATCC 22019 assessed as fungal growth inhibition by double dilution method; assay type: functional; outline: as §1
[Candida] auris [11] = Antifungal activity against Candida auris AR Bank # 0384 assessed as fungal growth inhibition by double dilution method; assay type: functional; details: Candidozyma auris; outline: as §1
[Candida] auris [12] = Antifungal activity against Candida auris AR Bank # 0390 assessed as fungal growth inhibition by double dilution method; assay type: functional; details: Candidozyma auris; outline: as §1
Cryptococcus neoformans = assay: Antifungal activity against Cryptococcus neoformans ATCC MYA-895 assessed as fungal growth inhibition by double dilution method; assay type: functional; outline: as §1
Aspergillus terreus = assay: Antifungal activity against Aspergillus terreus ATCC MYA-3633 assessed as fungal growth inhibition by double dilution method; assay type: functional
Aspergillus fumigatus [13] = assay: Antifungal activity against Aspergillus fumigatus NRRL 163 assessed as fungal growth inhibition by double dilution method; assay type: functional
Aspergillus flavus = assay: Antifungal activity against Aspergillus flavus ATCC MYA-3631 assessed as fungal growth inhibition by double dilution method; assay type: functional
Aspergillus nidulans = assay: Antifungal activity against Aspergillus nidulans ATCC 38163 assessed as fungal growth inhibition by double dilution method; assay type: functional
Aspergillus fumigatus [14] = assay: Antifungal activity against Aspergillus fumigatus NRRL 5109 assessed as fungal growth inhibition by double dilution method; assay type: functional
Aspergillus fumigatus [15] = assay: Antifungal activity against Aspergillus fumigatus NRRL 6113 assessed as fungal growth inhibition by double dilution method; assay type: functional
J774.A1 = assay: Cytotoxicity against J774A.1 cells assessed as reduction in cell viability at 31.3 microg/ml; assay type: toxicity, cell-based; details: mouse, dose 31.3 µg/ml
Outline: (§3)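 Cells in DMEM with 10% FBS and 1% Pen/Strep, seeded at 10,000 cells/well and held overnight at 37 °C, 5% CO2. Compounds added at final 31.3-0.12 µg/mL (0.05% DMSO vehicle) for 24 h. Resazurin then added for 6 h; fluorescence read at ex 560/em 590. Triton X-100 1% as positive control; values normalized to vehicle. Run in quadruplicate.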

HEK293 = assay: Cytotoxicity against human HEK-293 cells assessed as reduction in cell viability at 31.3 microg/ml; assay type: toxicity, cell-based; details: dose 31.3 µg/ml; outline: as §3
[16] = Cytotoxicity against human HepG2 cells assessed as cell survival at 31.3 microg/ml relative to control; assay type: toxicity, cell-based; details: at 31.3 µg/mL, read-out: Activity; outline: as §3
[Candida] auris [17] = Antifungal activity against Candida auris AR Bank # 381 assessed as fungal growth inhibition by double dilution method; assay type: functional; details: Candidozyma auris; outline: as §1
[Candida] auris [18] = Antifungal activity against Candida auris AR Bank # 382 assessed as fungal growth inhibition by double dilution method; assay type: functional; details: Candidozyma auris; outline: as §1
[Candida] auris [19] = Antifungal activity against Candida auris AR Bank # 383 assessed as fungal growth inhibition by double dilution method; assay type: functional; details: Candidozyma auris; outline: as §1
[Candida] auris [20] = Antifungal activity against Candida auris AR Bank # 384 assessed as fungal growth inhibition by double dilution method; assay type: functional; details: Candidozyma auris; outline: as §1
[Candida] auris [21] = Antifungal activity against Candida auris AR Bank # 385 assessed as fungal growth inhibition by double dilution method; assay type: functional; details: Candidozyma auris; outline: as §1
[Candida] auris [22] = Antifungal activity against Candida auris AR Bank # 386 assessed as fungal growth inhibition by double dilution method; assay type: functional; details: Candidozyma auris; outline: as §1
[Candida] auris [23] = Antifungal activity against Candida auris AR Bank # 387 assessed as fungal growth inhibition by double dilution method; assay type: functional; details: Candidozyma auris; outline: as §1
[Candida] auris [24] = Antifungal activity against Candida auris AR Bank # 388 assessed as fungal growth inhibition by double dilution method; assay type: functional; details: Candidozyma auris; outline: as §1
[Candida] auris [25] = Antifungal activity against Candida auris AR Bank # 389 assessed as fungal growth inhibition by double dilution method; assay type: functional; details: Candidozyma auris; outline: as §1
[Candida] auris [26] = Antifungal activity against Candida auris AR Bank # 390 assessed as fungal growth inhibition by double dilution method; assay type: functional; details: Candidozyma auris; outline: as §1
Candida duobushaemulonii [27] = assay: Antifungal activity against Candida duobushaemulonii AR Bank # 391 assessed as fungal growth inhibition by double dilution method; assay type: functional; details: Candidozyma duobushaemuli; outline: as §1
Candida duobushaemulonii [28] = assay: Antifungal activity against Candida duobushaemulonii AR Bank # 392 assessed as fungal growth inhibition by double dilution method; assay type: functional; details: Candidozyma duobushaemuli; outline: as §1
[Candida] haemuloni [29] = Antifungal activity against Candida haemulonii AR Bank # 393 assessed as fungal growth inhibition by double dilution method; assay type: functional; details: Candidozyma haemuli; outline: as §1
Candida duobushaemulonii [30] = assay: Antifungal activity against Candida duobushaemulonii AR Bank # 394 assessed as fungal growth inhibition by double dilution method; assay type: functional; details: Candidozyma duobushaemuli; outline: as §1
[Candida] haemuloni [31] = Antifungal activity against Candida haemulonii AR Bank # 395 assessed as fungal growth inhibition by double dilution method; assay type: functional; details: Candidozyma haemuli; outline: as §1
Kodamaea ohmeri = assay: Antifungal activity against Kodamaea ohmeri AR Bank # 396 assessed as fungal growth inhibition by double dilution method; assay type: functional; outline: as §1
Pichia kudriavzevii [32] = assay: Antifungal activity against Pichia kudriavzevii AR Bank # 397 assessed as fungal growth inhibition by double dilution method; assay type: functional; outline: as §1
Clavispora lusitaniae = assay: Antifungal activity against Clavispora lusitaniae AR Bank # 398 assessed as fungal growth inhibition by double dilution method; assay type: functional; outline: as §1
Saccharomyces cerevisiae [33] = assay: Antifungal activity against Saccharomyces cerevisiae AR Bank # 399 assessed as fungal growth inhibition by double dilution method; assay type: functional; outline: as §1
Saccharomyces cerevisiae [34] = assay: Antifungal activity against Saccharomyces cerevisiae AR Bank # 400 assessed as fungal growth inhibition by double dilution method; assay type: functional; outline: as §1
HepG2 = assay: Cytotoxicity against human HepG2 cells assessed as reduction in cell viability upto 31.3 microg/ml; assay type: toxicity, cell-based; details: dose < 31.3 µg/ml; outline: as §3
Candida albicans [35] = assay: Antifungal activity against Candida albicans ATCC 10231 assessed as fungal growth inhibition by time kill studies; assay type: functional, organism-based
Outline: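 Overnight YPD culture (35 °C, 200 rpm) diluted in RPMI 1640 to ~1×10⁵ CFU/mL. […] Samples at 0, 3, 6, 9, 12, 18 and 24 h were 10-fold diluted and plated on PDA; colonies counted after 48 h at 35 °C. Run in duplicate.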

Candida albicans [36] = assay: Antibiofilm activity against Candida albicans ATCC 10231 assessed as reduction in biofilm production at 1.96 to 3.9 microg/ml by biofilm formation assay; assay type: functional, organism-based; details: dose 1.96-3.9 µg/ml
Candida albicans [37] = assay: Antibiofilm activity against Candida albicans ATCC 10231 assessed as reduction in preformed biofilm production by biofilm formation assay; assay type: functional, organism-based
Outline: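 After PBS washes, XTT 0.5 mg/mL with 1 µM menadione added, 3 h at 37 °C in the dark; absorbance read at 450 nm.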

Compound: O=C(NNc1cccc(F)c1)c1cnccn1
- MIC (Candida albicans [1]): 0.24 µg/mL (≈ 1.03 µM)
- MIC (Candida albicans [2]): 1.95 µg/mL (≈ 8.4 µM)
- MIC (Candida albicans [3]): 3.9 µg/mL (≈ 16.8 µM)
- MIC (Candida albicans [4]): 0.98 µg/mL (≈ 4.22 µM)
- MIC (Candida albicans [5]): 7.8 µg/mL (≈ 33.6 µM)
- MIC (Candida albicans [6]): 0.98 µg/mL (≈ 4.22 µM)
- MIC (Candida albicans [7]): 0.98 µg/mL (≈ 4.22 µM)
- MIC (Nakaseomyces glabratus [8]): 7.8 µg/mL (≈ 33.6 µM)
- MIC (Pichia kudriavzevii [9]): 0.49 µg/mL (≈ 2.11 µM)
- MIC (Nakaseomyces glabratus [10]): 3.9 µg/mL (≈ 16.8 µM)
- MIC ([Candida] auris [11]): 0.98 µg/mL (≈ 4.22 µM)
- MIC ([Candida] auris [12]): 0.98 µg/mL (≈ 4.22 µM)
- MIC (Cryptococcus neoformans): 0.12 µg/mL (≈ 0.517 µM)
- MIC (Aspergillus terreus): 0.98 µg/mL (≈ 4.22 µM)
- MIC (Aspergillus fumigatus [13]): > 31.3 µg/mL
- MIC (Aspergillus flavus): 15.6 µg/mL (≈ 67.2 µM)
- MIC (Aspergillus nidulans): 0.98 µg/mL (≈ 4.22 µM)
- MIC (Aspergillus fumigatus [14]): > 31.3 µg/mL
- MIC (Aspergillus fumigatus [15]): > 31.3 µg/mL
- Activity (J774.A1): Non-Toxic
- Activity (HEK293): Non-Toxic
- viability at 31.3 microg/ml [16]: 94%

Compound: O=C(NNc1cccc(Cl)c1)c1ccccn1
- MIC (Candida albicans [1]): 0.12 µg/mL (≈ 0.484 µM)
- MIC (Candida albicans [2]): 0.98 µg/mL (≈ 3.96 µM)
- MIC (Candida albicans [3]): 0.98 µg/mL (≈ 3.96 µM)
- MIC (Candida albicans [4]): 0.49 µg/mL (≈ 1.98 µM)
- MIC (Candida albicans [5]): 0.98 µg/mL (≈ 3.96 µM)
- MIC (Candida albicans [6]): 0.98 µg/mL (≈ 3.96 µM)
- MIC (Candida albicans [7]): 0.49 µg/mL (≈ 1.98 µM)
- MIC (Nakaseomyces glabratus [8]): 1.95 µg/mL (≈ 7.87 µM)
- MIC (Pichia kudriavzevii [9]): 0.49 µg/mL (≈ 1.98 µM)
- MIC (Nakaseomyces glabratus [10]): 1.95 µg/mL (≈ 7.87 µM)
- MIC ([Candida] auris [11]): 0.98 µg/mL (≈ 3.96 µM)
- MIC ([Candida] auris [12]): 0.98 µg/mL (≈ 3.96 µM)
- MIC (Cryptococcus neoformans): 0.12 µg/mL (≈ 0.484 µM)
- MIC (Aspergillus terreus): 0.98 µg/mL (≈ 3.96 µM)
- MIC (Aspergillus fumigatus [13]): > 31.3 µg/mL
- MIC (Aspergillus flavus): > 31.3 µg/mL
- MIC (Aspergillus nidulans): 0.24 µg/mL (≈ 0.969 µM)
- MIC (Aspergillus fumigatus [14]): > 31.3 µg/mL
- MIC (Aspergillus fumigatus [15]): > 31.3 µg/mL
- MIC ([Candida] auris [17]): 0.98 µg/mL (≈ 3.96 µM)
- MIC ([Candida] auris [18]): 0.49 µg/mL (≈ 1.98 µM)
- MIC ([Candida] auris [19]): 0.49 µg/mL (≈ 1.98 µM)
- MIC ([Candida] auris [20]): 0.98 µg/mL (≈ 3.96 µM)
- MIC ([Candida] auris [21]): 0.49 µg/mL (≈ 1.98 µM)
- MIC ([Candida] auris [22]): 0.24 µg/mL (≈ 0.969 µM)
- MIC ([Candida] auris [23]): 0.49 µg/mL (≈ 1.98 µM)
- MIC ([Candida] auris [24]): 0.49 µg/mL (≈ 1.98 µM)
- MIC ([Candida] auris [25]): 0.49 µg/mL (≈ 1.98 µM)
- MIC ([Candida] auris [26]): 0.49 µg/mL (≈ 1.98 µM)
- MIC (Candida duobushaemulonii [27]): 0.24 µg/mL (≈ 0.969 µM)
- MIC (Candida duobushaemulonii [28]): 0.24 µg/mL (≈ 0.969 µM)
- MIC ([Candida] haemuloni [29]): 0.12 µg/mL (≈ 0.484 µM)
- MIC (Candida duobushaemulonii [30]): 12 µg/mL (≈ 48.4 µM)
- MIC ([Candida] haemuloni [31]): ≤ 0.06 µg/mL
- MIC (Kodamaea ohmeri): 0.12 µg/mL (≈ 0.484 µM)
- MIC (Pichia kudriavzevii [32]): 0.12 µg/mL (≈ 0.484 µM)
- MIC (Clavispora lusitaniae): 0.98 µg/mL (≈ 3.96 µM)
- MIC (Saccharomyces cerevisiae [33]): 0.98 µg/mL (≈ 3.96 µM)
- MIC (Saccharomyces cerevisiae [34]): 0.98 µg/mL (≈ 3.96 µM)
- Activity (J774.A1): Non-Toxic
- Activity (HEK293): Non-Toxic
- Activity (HepG2): Non-Toxic
- Activity (Candida albicans [35]): Dose-Dependent Effect
- Activity (Candida albicans [36]): Active
- Activity (Candida albicans [37]): inactive
